The nature of experiment [1]: Inhibition of Hsp90. The gist of the method:
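Thermally denatured firefly luciferase refolded in rabbit reticulocyte lysate at room temperature. Run in triplicate and repeated at least twice; luminescence read with 10 s integration. IC50 is the concentration that cuts recovery of luciferase activity by 50% versus DMSO. Linearity checked by anti-luciferase Western blot over the time course.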

For experiment [2], the target named is T1, Heat shock protein HSP90 (Homo sapiens, UniProt P07900+P08238). Kind of experiment: Inhibition of Hsp90 in human MCF7 cells assessed as induction of ERalpha degradation after 36 hrs by Western blot analysis. Format: cell-based. In short, it runs like this:
(§1)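 MCF-7 cells grown in DMEM:Ham's F-12 (1:1) with nonessential amino acids, 2 mM L-glutamine, antibiotics and 10% FBS. Seeded at 1 × 10^6 per dish, attached overnight, treated with varying concentrations for 36 h at 37 °C, 5% CO2. Harvested for Western blot of client proteins. Controls were GA 500 nM and DMSO.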
A general note: Immunoblotting shows a protein as a band on a membrane.

Experiment [3] addresses T1, Heat shock protein HSP90. Kind of experiment: Inhibition of Hsp90 in human MCF7 cells assessed as induction of Akt degradation after 36 hrs by Western blot analysis. Format: cell-based. The gist of the method: as §1
For a further experiment, the species on record is Bos taurus. Kind of experiment: Inhibition of ATPase activity of bovine Hsp70 at upto 400 uM. In short, it runs like this:
(§2)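 Intrinsic ATPase measured with purified chaperone (bovine Hsp70 or bacterial DnaK, 1 µM) and 1 mM ATP, 3 h at 37 °C, compound or DMSO. Malachite green-molybdate added, then quenched with 3% sodium citrate; absorbance read at 620 nm. Compound tested up to 400 µM. Result is % of solvent control, mean of triplicates.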

In experiment [4] the target is T1, Heat shock protein HSP90. Kind of experiment: Inhibition of Hsp90 in human MCF7 cells assessed as induction of Raf degradation after 36 hrs by Western blot analysis. Format: cell-based. The gist of the method:
as §1

Experiment [5] has as its target T1, Heat shock protein HSP90. Kind of experiment: Inhibition of Hsp90 in human MCF7 cells assessed as induction of actin degradation after 36 hrs by Western blot analysis. Format: cell-based. In short, it runs like this: as §1
The test system of another experiment is SK-BR-3. The experiment is described as follows: Antiproliferative activity against human SkBr3 cells ERalpha-negative and overexpressing Her2.
The subject of another experiment is MCF7. The experiment is described as follows: Antiproliferative activity against human MCF7 cells expressing ERalpha. Format: functional, cell-based. In short, it runs like this: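 MCF-7 cells (ERα-positive human breast cancer) grown in 1:1 DMEM:Ham's F-12 with nonessential amino acids, 2 mM L-glutamine, streptomycin, penicillin and 10% FBS at 37 °C, 5% CO2. Antiproliferative IC50 derived from three separate experiments, each run in triplicate.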

The species named for experiment [6] is Oryctolagus cuniculus. The experiment is described as follows: Inhibition of Hsp90-dependent luciferase refolding in rabbit reticulocyte at 100 uM after 20 mins.
The species entered for experiment [7] is Oryctolagus cuniculus. Kind of experiment: Inhibition of Hsp90-dependent maturation and activation of heme-regulated eIF2-alpha kinase in heme-deficient rabbit reticulocyte lysate at 100 uM.
The target in experiment [8] is T1, Heat shock protein HSP90. Kind of experiment: Inhibition of Hsp90 in human SkBr3 cells assessed as induction of Her2 degradation by ELISA. Format: cell-based. In short, it runs like this:
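SkBr3 cells seeded at 3000/well, attached overnight, then treated 24 h. Washed with ice-cold PBS/1% Tween and fixed with -20 °C methanol, 10 min at 4 °C. Blocked in 5% BSA/PBST 1 h. Rabbit anti-Her2 (1:500) overnight at 4 °C, then HRP anti-rabbit (1:1000) 2 h at rt; chemiluminescence read. IC50 from three experiments in triplicate.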
A general note: ELISA stands for enzyme-linked immunosorbent assay.

The target of experiment [9] is T1, Heat shock protein HSP90. Kind of experiment: Inhibition of Hsp90 in human MCF7 cells assessed as induction of Her2 degradation after 36 hrs by Western blot analysis. Type of experiment: cell-based.
A short description of experiment [10]: Inhibition of ATPase activity of bacterial DnaK at upto 400 uM. In short, it runs like this:
as §2

For experiment [11], the species on record is Oryctolagus cuniculus. Kind of experiment: Inhibition of Hsp90-dependent activation of heme-regulated Eif2-alpha kinase in heme-deficient rabbit reticulocyte lysate at 100 uM.
Experiment [12] is described as follows: Effect on binding of Hsp90 to HR1 relative to control.
A short description of experiment [13]: Inhibition of Hsp90 in cell based assay.

Active and inactive are the calls of the source. No cut-off for these calls is given here.

Turning to `COc1cc(OC)c2c(=O)c(-c3ccc4c(c3)OCO4)coc2c1`, the result in experiment [1] was inactive.

For `CC1(C)C=Cc2c(cc3occ(-c4ccc5c(c4)OCO5)c(=O)c3c2O)O1`, the result in [1] was inactive.

A word on the IC50: it is the concentration needed to halve the response being measured. `CC(C)=CCc1c(O)cc2occ(-c3ccc4c(c3)OCO4)c(=O)c2c1O` [DERRUBONE]: the result at Heat shock protein HSP90 [2], on Heat shock protein HSP90 [3], on Heat shock protein HSP90 [4], on Heat shock protein HSP90 [5], in the experiment filed under Oryctolagus cuniculus [6] and in the experiment listed under Oryctolagus cuniculus [7] was Active. Further, the result on Heat shock protein HSP90 [9] and in the experiment filed under Oryctolagus cuniculus [11] was Active. The outcome (in the experiment filed under Bos taurus; in [10]) was inactive. Further, the IC50 in the experiment on SK-BR-3 was 12 µM; with MCF7 it was 9 µM; on Heat shock protein HSP90 [8], 14 µM; in experiment [1], 0.23 µM. Besides, the Activity in experiment [12] was found to be 46%.

For `C[C@@H]1C[C@H]2O[C@@H]2C=C/C=C/C(=O)Cc2c(Cl)c(O)cc(O)c2C(=O)O1` [RADICICOL], the IC50 in experiment [1] is less than 0.1 µM.

`COC1=C2C[C@@H](C)C[C@H](OC)[C@H](O)[C@@H](C)/C=C(\C)[C@H](OC(N)=O)[C@@H](OC)/C=C\C=C(/C)C(=O)NC(=CC1=O)C2=O` (stereo in doubt) [GELDANAMYCIN]: in [1], the IC50 is less than 0.1 µM. Further, the Activity in [12] was determined as 80%.

Turning to `COc1ccc(-c2c(O)c3c(OC)c4c(cc3oc2=O)OC(C)(C)C=C4)cc1`, in experiment [1], the result was inactive.

As for `COc1cc(OC)c2c(OC)c(-c3ccc4c(c3)OCO4)c(=O)oc2c1`, the result in experiment [1] was inactive.

`CO[C@@H]1[C@@H](OC(N)=O)[C@@H](O)[C@H](Oc2ccc3c(O)c(NC(=O)c4ccc(O)c(CC=C(C)C)c4)c(=O)oc3c2C)OC1(C)C` [NOVOBIOCIN]: it took 500 µM to reach half-maximal inhibition in [13] (IC50).

For the origin of these results see ChEMBL document CHEMBL1141356, “Derrubone, an inhibitor of the Hsp90 protein folding machinery” (J Nat Prod, 2007).
